In ChEMBL document CHEMBL1240443, “A study of cytotoxicity of novel chlorokojic acid derivatives with their antimicrobial and antiviral activities” (Eur J Med Chem, 2010) one finds MIC, MNTC and CPE-inhibitory concentration data, which are given here for 8 molecules.

For data set [1], the system named is Klebsiella pneumoniae. Description: Antimicrobial activity against extended spectrum beta lactamase expressing Klebsiella pneumoniae by spectrophotometry. In kind it is functional. The procedure, abridged: (§1)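 Broth microdilution in Mueller–Hinton broth. Two-fold dilutions from 256 to 0.125 µg/mL. Inoculum 10^5 c.f.u./mL, diluted from a McFarland 0.5 culture. Incubated at 35 °C for 24 h and 48 h in a humid chamber, triplicate.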

The test system of data set [2] is Proteus mirabilis. Nature of the data set: Antimicrobial activity against extended spectrum beta lactamase expressing Proteus mirabilis by spectrophotometry. In kind it is functional. The procedure, abridged: as §1
Data set [3] deals with Enterococcus faecalis. Description: Antimicrobial activity against Enterococcus faecalis ATCC 29212 by spectrophotometry. Format: functional. The procedure, abridged: as §1
Data set [4] has as its system Acinetobacter baumannii. Nature of the data set: Antimicrobial activity against Acinetobacter baumannii RSKK 02026 by spectrophotometry. In kind it is functional. The procedure, abridged:
as §1

Data set [5] concerns Enterococcus faecalis. Nature of the data set: Antimicrobial activity against cephalosporin-resistant Enterococcus faecalis by spectrophotometry. Format: functional. The procedure, abridged:
as §1

Data set [6] relates to Bacillus subtilis. Nature of the data set: Antimicrobial activity against Bacillus subtilis ATCC 6633 by spectrophotometry. Format: functional. The procedure, abridged: as §1
The test system of data set [7] is Proteus mirabilis. Nature of the data set: Antimicrobial activity against Proteus mirabilis ATCC 7002 by spectrophotometry. Format: functional. The procedure, abridged:
as §1

For data set [8], the system named is Bacillus subtilis. Nature of the data set: Antimicrobial activity against ceftriaxone-resistant Bacillus subtilis by spectrophotometry. Format: functional. The procedure, abridged:
as §1

Data set [9] has as its system Escherichia coli. Nature of the data set: Antimicrobial activity against extended spectrum beta lactamase expressing Escherichia coli by spectrophotometry. In kind it is functional. The procedure, abridged: as §1
Data set [10] has as its system Acinetobacter baumannii. Nature of the data set: Antimicrobial activity against cephalosporin-resistant Acinetobacter baumannii by spectrophotometry. In kind it is functional. The procedure, abridged: as §1
For data set [11], the system named is Klebsiella pneumoniae. Description: Antimicrobial activity against Klebsiella pneumoniae RSKK 574 by spectrophotometry. Format: functional. The procedure, abridged: as §1
A further data set deals with Staphylococcus aureus. Description: Antimicrobial activity against methicillin-resistant Staphylococcus aureus by spectrophotometry. In kind it is functional. The procedure, abridged: as §1
Data set [12] has as its system Pseudomonas aeruginosa. Description: Antimicrobial activity against trimethoprim-sulfamethoxazole and tazobactum-induced Pseudomonas aeruginosa by spectrophotometry. Format: functional. The procedure, abridged:
as §1

A short description of data set [13]: Cytotoxicity against african green monkey Vero cells after 48 hrs. As to conditions: chlorocebus sabaeus. Format: cell-based. The procedure, abridged: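 Confluent cell monolayers exposed to two-fold (Log2) dilutions of each sample (51.2–0.012 µg/mL) in EMEM, 5% CO2, 37 °C, 48 h. Scored by light microscopy against untreated cultures; rows damaging all cells counted toxic. Maximum non-toxic concentration (MNTC, µg/mL) taken as highest concentration leaving cells unaffected. Vero grown in EMEM/10% fetal calf serum with streptomycin/penicillin.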

Another data set has as its system Human respirovirus 3. Nature of the data set: Antiviral activity against parainfluenza-3 virus infected in Vero cells assessed as reduction of virus-induced cytopathic effect. In kind it is functional. The procedure, abridged:
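Vero cells grown in EMEM with 10% fetal calf serum. Two-fold dilutions from 51.2 to 0.012 µg/mL, with PI-3 added at its TCID50-based titre, held 2 h at 37 °C in 5% CO2. CPE scored by microscope against untreated controls, giving the CPE-inhibitory concentration range.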

Data set [14] is described as follows: Cytotoxicity against MDBK cells after 48 hrs. In kind it is cell-based, Bos taurus. As to conditions: cattle.
Data set [15] concerns Escherichia coli. Description: Antimicrobial activity against Escherichia coli ATCC 35218 by spectrophotometry. Format: functional. The procedure, abridged: as §1
For a further data set, the system named is Candida parapsilosis. Description: Antifungal activity against Candida parapsilosis ATCC 22019 by spectrophotometry. In kind it is functional. As to conditions: Lodderomyces parapsilosis. The procedure, abridged:
(§2)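 Yeast broth microdilution in RPMI-1640 with L-glutamine, buffered to pH 7 with MOPS. Inoculum 10^5 c.f.u./mL, prepared by the spectrophotometric method. Two-fold dilutions from 256 to 0.125 µg/mL. Incubated at 35 °C for 24 h and 48 h in a humid chamber, triplicate.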

Another data set relates to Candida albicans. Nature of the data set: Antifungal activity against Candida albicans ATCC 10231 by spectrophotometry. Format: functional. The procedure, abridged:
as §2

Data set [16] has as its system Pseudomonas aeruginosa. Nature of the data set: microbe, parasite or virus in culture. As to conditions: ATCC 10145.

≈ marks a conversion by molar mass, not a printed value. Some results are limits rather than exact numbers.

Regarding `CC1(C)S[C@@H]2[C@H](NC(=O)[C@H](N)c3ccccc3)C(=O)N2[C@H]1C(=O)O` [AMPICILLIN], the MIC with Klebsiella pneumoniae [1] was > 128 µg/mL; against Proteus mirabilis [2], > 128 µg/mL; with Enterococcus faecalis [3], 0.5 µg/mL (≈ 1.43 µM); in the data set on Acinetobacter baumannii [4], 2 µg/mL (≈ 5.72 µM); against Enterococcus faecalis [5] it was > 128 µg/mL; in the data set with Bacillus subtilis [6], 0.12 µg/mL (≈ 0.343 µM). For the same molecule, the MIC against Proteus mirabilis [7] is 2 µg/mL (≈ 5.72 µM); in the data set with Bacillus subtilis [8] it was 0.5 µg/mL (≈ 1.43 µM); with Escherichia coli [9] it was > 128 µg/mL; against Acinetobacter baumannii [10], > 128 µg/mL; with Klebsiella pneumoniae [11], 2 µg/mL (≈ 5.72 µM); in the data set with Staphylococcus aureus, > 128 µg/mL.
As to `C[C@H]1COc2c(N3CCN(C)CC3)c(F)cc3c(=O)c(C(=O)O)cn1c23.C[C@H]1COc2c(N3CCN(C)CC3)c(F)cc3c(=O)c(C(=O)O)cn1c23.O` [LEVOFLOXACIN], the MIC with Proteus mirabilis [2] was 1 µg/mL; in the data set on Enterococcus faecalis [3], 0.5 µg/mL; against Acinetobacter baumannii [4], 0.12 µg/mL; with Enterococcus faecalis [5], 32 µg/mL; with Proteus mirabilis [7], < 0.12 µg/mL; against Acinetobacter baumannii [10], 64 µg/mL. Further, the MIC against Klebsiella pneumoniae [11] was < 0.12 µg/mL; in the data set on Staphylococcus aureus, 128 µg/mL.
Molecule GENTAMICIN had an MIC in the data set with Pseudomonas aeruginosa [12] of 2 µg/mL.
For `CCOC(=O)C1=C[C@@H](OC(CC)CC)[C@H](NC(C)=O)[C@@H](N)C1` [OSELTAMIVIR], the MNTC at 48 h in data set [13] was found to be 1.6 µg/mL. In addition, in the data set with Human respirovirus 3, the CPE-inhibitory concentration stood at 0.012 µg/mL.
Take `Nc1nc2c(ncn2COCCO)c(=O)[nH]1` [ACYCLOVIR]: the CPE-inhibitory concentration with Human respirovirus 3 amounted to 0.012 µg/mL. The same molecule registered an MNTC at 48 h in data set [14] of 1.6 µg/mL.
On to `O=c1cc(CCl)oc(CN2CCN(Cc3ccc(F)cc3)CC2)c1O`, for which the MNTC at 48 h in data set [13] came out at 0.4 µg/mL; in data set [14], 1.6 µg/mL. In addition, the MIC against Klebsiella pneumoniae [1] came to 64 µg/mL (≈ 174 µM); with Escherichia coli [15], 16 µg/mL (≈ 43.6 µM); against Proteus mirabilis [2], 64 µg/mL (≈ 174 µM); against Enterococcus faecalis [3], 16 µg/mL (≈ 43.6 µM); in the data set with Acinetobacter baumannii [4] it was 32 µg/mL (≈ 87.2 µM); with Enterococcus faecalis [5] it was 32 µg/mL (≈ 87.2 µM). For the same molecule, the MIC in the data set on Bacillus subtilis [6] stood at 32 µg/mL (≈ 87.2 µM); against Proteus mirabilis [7] it was 16 µg/mL (≈ 43.6 µM); in the data set on Bacillus subtilis [8], 64 µg/mL (≈ 174 µM); in the data set with Escherichia coli [9], 64 µg/mL (≈ 174 µM); against Pseudomonas aeruginosa [12], 64 µg/mL (≈ 174 µM); against Candida parapsilosis, 16 µg/mL (≈ 43.6 µM). The MIC was 16 µg/mL (≈ 43.6 µM) with Candida albicans; 16 µg/mL (≈ 43.6 µM) with Pseudomonas aeruginosa [16]; 64 µg/mL (≈ 174 µM) in the data set with Acinetobacter baumannii [10]; 16 µg/mL (≈ 43.6 µM) in the data set on Klebsiella pneumoniae [11]; 64 µg/mL (≈ 174 µM) with Staphylococcus aureus. The CPE-inhibitory concentration in the data set with Human respirovirus 3 was 0.05 µg/mL.
On to `O=c1cc(CCl)oc(CN2CCN(C(c3ccccc3)c3ccc(Cl)cc3)CC2)c1O` (configuration not stated), for which the MNTC at 48 h in [13] and in [14] was 0.4 µg/mL each time. Besides, the MIC turned out to be 64 µg/mL (≈ 139 µM) with Klebsiella pneumoniae [1]; 4 µg/mL (≈ 8.71 µM) in the data set on Escherichia coli [15]; 64 µg/mL (≈ 139 µM) against Proteus mirabilis [2]; 16 µg/mL (≈ 34.8 µM) against Enterococcus faecalis [3]; 4 µg/mL (≈ 8.71 µM) in the data set with Acinetobacter baumannii [4]; 32 µg/mL (≈ 69.7 µM) with Enterococcus faecalis [5]. For the same molecule, the MIC against Bacillus subtilis [6] was 1 µg/mL (≈ 2.18 µM); in the data set on Proteus mirabilis [7] it was 8 µg/mL (≈ 17.4 µM); with Bacillus subtilis [8] it was 2 µg/mL (≈ 4.35 µM); with Escherichia coli [9], 64 µg/mL (≈ 139 µM); with Pseudomonas aeruginosa [12], 16 µg/mL (≈ 34.8 µM); in the data set with Candida parapsilosis, 8 µg/mL (≈ 17.4 µM). Moreover, the MIC was determined as 4 µg/mL (≈ 8.71 µM) in the data set with Candida albicans; 2 µg/mL (≈ 4.35 µM) against Pseudomonas aeruginosa [16]; 16 µg/mL (≈ 34.8 µM) against Acinetobacter baumannii [10]; 4 µg/mL (≈ 8.71 µM) in the data set on Klebsiella pneumoniae [11]; 64 µg/mL (≈ 139 µM) in the data set with Staphylococcus aureus. For the same molecule, the CPE-inhibitory concentration in the data set with Human respirovirus 3 is 0.1 µg/mL.
For the molecule `OC(Cn1cncn1)(Cn1cncn1)c1ccc(F)cc1F` [FLUCONAZOLE], the MIC in the data set with Candida parapsilosis was 4 µg/mL (≈ 13.1 µM); against Candida albicans, 2 µg/mL (≈ 6.53 µM).
